This passage reports IC50 results from ChEMBL document CHEMBL4251549, “Design, synthesis and biological evaluation of nitrogen-containing macrocyclic bisbibenzyl derivatives as potent anticancer agents by targeting the lysosome” (Eur J Med Chem, 2017).

Common to all, as to assay type: functional, cell-based
For one test, the system named is A549. The experiment in a line: Antiproliferative activity in human A549 cells after 48 hrs by MTT assay. As to conditions: A549, 48 h. A digest of the protocol: (§1)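 Cells exposed to compound for 48 h. Viability read by MTT, with absorbance of the solubilised MTT product at 570 nm. IC50 derived from at least three independent experiments.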
A general note: Tetrazolium dyes change colour on reduction, which living cells bring about.

In a further test the test system is MCF7. The experiment in a line: Antiproliferative activity in human MCF7 cells after 48 hrs by MTT assay. As to conditions: MCF7, 48 h. A digest of the protocol: as §1
The test system of a further test is K562. Description: Antiproliferative activity in human K562 cells after 48 hrs by MTT assay. As to conditions: K562, 48 h. In outline:
as §1

Molecules are shown by their SMILES. Where only a bound is given, the exact number is not on record here.

What is called IC50 is the concentration that inhibits the measured activity by half. For the compound `Oc1ccc2cc1Oc1ccc(cc1)CCc1cccc(OCCN3CCCCCC3)c1-c1ccc(cc1O)CC2`, the IC50 in the test on A549 is 2.98 µM; in the test with MCF7, 3.03 µM; in the test on K562 it was 2.73 µM.

`CN(C)CCOc1cccc2c1-c1ccc(cc1O)CCc1ccc(O)c(c1)Oc1ccc(cc1)CC2`: the results for the concentration for half-maximal inhibition (IC50) in the test on A549, with MCF7 and in the test on K562 were 1.3 µM, 2.38 µM and 1.56 µM, respectively.

For the compound `CCN(CC)Cc1ccc2c(c1O)-c1ccc(cc1O)CCc1ccc(O)c(c1)Oc1ccc(cc1)CC2`, the IC50 in the test with A549 amounted to 5.74 µM; in the test on MCF7, 7.59 µM; in the test with K562 it was 7.86 µM.

As to `CCN(CC)Cc1cc2cc(c1O)Oc1ccc(cc1)CCc1ccc(CN(CC)CC)c(O)c1-c1ccc(cc1O)CC2`, the 50% inhibitory concentration (IC50) in the test on A549 turned out to be 3.78 µM; in the test on MCF7, 1.05 µM; in the test with K562 it was 1.86 µM.

As for `COc1ccc(N2CCN(Cc3cc4cc(c3O)Oc3ccc(cc3)CCc3ccc(CN5CCN(c6ccc(OC)cc6)CC5)c(O)c3-c3ccc(cc3O)CC4)CC2)cc1`, the IC50 in the test with A549, in the test on MCF7 and in the test with K562 was above 20 µM in each case.

For the compound `CC(=O)Nc1cc2cc(c1OC(C)=O)Oc1ccc(cc1)CCc1cccc(OC(C)=O)c1-c1ccc(cc1OC(C)=O)CC2`, the concentration for half-maximal inhibition (IC50) in the test with A549, in the test with MCF7 and in the test on K562 was above 20 µM in each case.

Consider `Oc1cc2ccc1-c1c(ccc(CN3CCCCC3)c1O)CCc1ccc(cc1)Oc1cc(cc(CN3CCCCC3)c1O)CC2`, for which the IC50 with A549 is 4.85 µM; in the test on MCF7 it was 2.04 µM; in the test on K562 it was 0.66 µM.

Consider `c1cc2c(c(OCCN3CCCC3)c1)-c1ccc(cc1OCCN1CCCC1)CCc1ccc(OCCN3CCCC3)c(c1)Oc1ccc(cc1)CC2`, for which the 50% inhibitory concentration (IC50) with A549 was 1.04 µM; with MCF7, 0.88 µM; with K562, 1.79 µM.

Turning to `Oc1cc2ccc1-c1c(ccc(CN3CCC(O)CC3)c1O)CCc1ccc(cc1)Oc1cc(cc(CN3CCC(O)CC3)c1O)CC2`, the figures for the half-inhibitory concentration (IC50) with A549, in the test on MCF7 and in the test on K562 were 3.26 µM, 3.95 µM and 2.56 µM, respectively.

For `CN(C)Cc1cc2cc(c1O)Oc1ccc(cc1)CCc1ccc(CN(C)C)c(O)c1-c1ccc(cc1O)CC2`, the results for the 50% inhibitory concentration (IC50) in the test with A549, with MCF7 and with K562 were 4.81 µM, 4.22 µM and 2.84 µM, respectively.

Consider `c1cc2c(c(OCCN3CCOCC3)c1)-c1ccc(cc1OCCN1CCOCC1)CCc1ccc(OCCN3CCOCC3)c(c1)Oc1ccc(cc1)CC2`, for which the half-maximal inhibitory concentration (IC50) came to 5.23 µM in the test with A549, 4.19 µM with MCF7 and 3.43 µM in the test on K562.

With `COCCN(CCOC)Cc1cc2cc(c1O)Oc1ccc(cc1)CCc1ccc(CN(CCOC)CCOC)c(O)c1-c1ccc(cc1O)CC2`, the half-maximal inhibitory concentration (IC50) with A549, in the test on MCF7 and in the test with K562 was above 20 µM each time.

Take `CN1CCN(Cc2ccc3c(c2O)-c2ccc(cc2O)CCc2ccc(O)c(c2)Oc2ccc(cc2)CC3)CC1`: the IC50 with A549 turned out to be 5.59 µM; in the test on MCF7, 6.02 µM; in the test on K562, 3.31 µM.

As for `CC(C)(C)OC(=O)N1CCN(Cc2ccc3c(c2O)-c2ccc(cc2O)CCc2ccc(O)c(c2)Oc2ccc(cc2)CC3)CC1`, the IC50 in the test on A549, with MCF7 and in the test on K562 was above 20 µM each time.

For the compound `CN(C)c1cc2cc(c1O)Oc1ccc(cc1)CCc1cccc(O)c1-c1ccc(cc1O)CC2`, the half-maximal inhibitory concentration (IC50) in the test on A549, in the test on MCF7 and in the test on K562 was above 20 µM in each case.

Consider `c1cc2c(c(OCCN3CCCCCC3)c1)-c1ccc(cc1OCCN1CCCCCC1)CCc1ccc(OCCN3CCCCCC3)c(c1)Oc1ccc(cc1)CC2`, for which the results for the IC50 with A549, in the test on MCF7 and in the test on K562 were 0.53 µM, 0.66 µM and 0.26 µM, respectively.

`CN(CCO)Cc1cc2cc(c1O)Oc1ccc(cc1)CCc1ccc(CN(C)CCO)c(O)c1-c1ccc(cc1O)CC2`: the IC50 amounted to 5.21 µM with A549, 6 µM in the test on MCF7 and 5.67 µM with K562.

Regarding `Oc1ccc2cc1Oc1ccc(cc1)CCc1cccc(OCCN3CCCCC3)c1-c1ccc(cc1O)CC2`, the 50% inhibitory concentration (IC50) is 2.13 µM in the test with A549, 2.49 µM with MCF7 and 2.31 µM in the test on K562.

On to `CN(C)CCCOc1ccc2cc1Oc1ccc(cc1)CCc1cccc(OCCCN(C)C)c1-c1ccc(cc1OCCCN(C)C)CC2`, for which the IC50 was found to be 1.44 µM in the test on A549, 3.05 µM in the test with MCF7 and 2.5 µM in the test on K562.

Take `Oc1ccc2cc1Oc1ccc(cc1)CCc1ccc(CN3CCOCC3)c(O)c1-c1ccc(cc1O)CC2`: the IC50 in the test with A549, in the test on MCF7 and in the test with K562 was above 20 µM each time.

In the case of `CC(C)(C)OC(=O)N1CCN(Cc2cc3cc(c2O)Oc2ccc(cc2)CCc2ccc(CN4CCN(C(=O)OC(C)(C)C)CC4)c(O)c2-c2ccc(cc2O)CC3)CC1`, the 50% inhibitory concentration (IC50) in the test on A549, in the test with MCF7 and in the test on K562 was above 20 µM each time.

Consider `Nc1cc2cc(c1O)Oc1ccc(cc1)CCc1cccc(O)c1-c1ccc(cc1O)CC2`, for which the IC50 in the test with A549, in the test on MCF7 and with K562 was above 20 µM throughout.

Turning to `Oc1ccc2cc1Oc1ccc(cc1)CCc1ccc(CN3CCC(O)CC3)c(O)c1-c1ccc(cc1O)CC2`, the IC50 in the test with A549 was determined as 5.74 µM; in the test on MCF7 it was 9.05 µM; in the test on K562 it was 7.07 µM.

Regarding `c1cc2c(c(OCCCN3CCCC3)c1)-c1ccc(cc1OCCCN1CCCC1)CCc1ccc(OCCCN3CCCC3)c(c1)Oc1ccc(cc1)CC2`, the figures for the IC50 in the test on A549, in the test on MCF7 and in the test on K562 were 1.67 µM, 2.12 µM and 2.13 µM, respectively.

As to `Oc1cc2ccc1-c1c(ccc(CN3CCOCC3)c1O)CCc1ccc(cc1)Oc1cc(cc(CN3CCOCC3)c1O)CC2`, the concentration for half-maximal inhibition (IC50) in the test with A549, in the test with MCF7 and in the test with K562 was above 20 µM in each case.

`Oc1ccc2cc1Oc1ccc(cc1)CCc1ccc(CN3CCSCC3)c(O)c1-c1ccc(cc1O)CC2`: the IC50 with A549 worked out at 16.3 µM; with MCF7, 15.8 µM; in the test with K562, 13.4 µM.

For the compound `Oc1ccc2cc1Oc1ccc(cc1)CCc1ccc(CN3CCN(Cc4ccccc4)CC3)c(O)c1-c1ccc(cc1O)CC2`, the concentration for half-maximal inhibition (IC50) in the test on A549, with MCF7 and in the test with K562 was above 20 µM throughout.

`CN(CCO)Cc1ccc2c(c1O)-c1ccc(cc1O)CCc1ccc(O)c(c1)Oc1ccc(cc1)CC2`: the IC50 worked out at 9.07 µM in the test on A549, 8.28 µM with MCF7 and 9.19 µM in the test on K562.

`Oc1ccc2cc1Oc1ccc(cc1)CCc1ccc(CN3CCCC3)c(O)c1-c1ccc(cc1O)CC2`: the concentration for half-maximal inhibition (IC50) in the test with A549 was 2.26 µM; in the test with MCF7 it was 2.41 µM; with K562, 4.82 µM.
